Measured values published in PubChem BioAssay AID1381 (University of Pittsburgh Molecular Library Screening Center, 2008).
About 1,000 (0.45%) of roughly 220,000 compounds were called active.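 Rule for the calls: active = plate z-score of nuclear minus cytoplasmic receptor signal below a set negative limit, without overly bright fluorescence or cell loss (cut at about -3.5 in these data, passing the limit was not always enough); inactive = the rest, inconclusive results apart.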 Many of the other results were omitted from the sample, so actives are more common in it than they were.

Experiment: inhibitors of GR-EGFP nuclear translocation, primary screen, dynein cargo transport inhibitor project, imaging, high-content, 3617.4 mouse cells (AID 1381)
Settings: stimulated with dexamethasone, 1 µM
Summary of the method: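 Also added – dexamethasone, 1.0 µM final · Buffer or medium – tet-free, stripped-serum medium · Schedule – induction 48 h, compound 1 h, agonist 30 min · Detection – formaldehyde fixation, Hoechst nuclear stain, 10x automated fluorescence imaging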

[1] = measured here: cell count per field, at 50 µM
[2] = measured here: cytoplasmic GR-EGFP intensity, at 50 µM, stronger effect = higher value
[3] = measured here: nuclear GR-EGFP intensity, at 50 µM, stronger effect = lower value
[4] = measured here: cell count per field, at 20 µM
[5] = measured here: cytoplasmic GR-EGFP intensity, at 20 µM, stronger effect = higher value
[6] = measured here: nuclear GR-EGFP intensity, at 20 µM, stronger effect = lower value

SMILES | z-score (at 50 µM, stronger effect = lower value) | z-score [1] | z-score [2] | z-score [3] | z-score (at 20 µM, stronger effect = lower value) | z-score [4] | z-score [5] | z-score [6]
CSc1nc2c(c(=O)[nH]1)C(c1cccc(Cl)c1Cl)CC(=O)N2 (stereo unspecified) |  |  |  |  | -0.956 (inactive) | 0.453 | -0.232 | -0.546
O=C(Nn1c(SCc2ccc([N+](=O)[O-])cc2)nc2ccccc2c1=O)c1ccc(F)cc1 |  |  |  |  | -0.621 (inactive) | 3.84 | -0.327 | -0.596
Cc1[nH]c2ccccc2c1C(=O)COC(=O)c1c(-c2ccccc2)noc1C |  |  |  |  | -0.58 (inactive) | 0.403 | -0.281 | -0.747
O=C(/C=C/Sc1ncn[nH]1)c1ccc(Cl)cc1 |  |  |  |  | -3.98 (active) | 0.0934 | 1.02 | -1.6
CCN(Cc1nc2ccccc2c(=O)[nH]1)Cc1cc(=O)oc2cc(C)c(C)cc12 | 0.712 (inactive) | 0.798 | -0.276 | -0.426 |  |  |  | 
Cn1cnnc1SCC(=O)NNC(=O)COc1ccc(Br)cc1 |  |  |  |  | 0.431 (inactive) | 0.453 | -0.218 | -0.126
Cn1c2ccccc2c(=O)c2c(O)cccc21 |  |  |  |  | -0.39 (inactive) | 0.337 | -0.342 | -0.208
S=c1[nH]nc(-c2cccnc2)n1/N=C/C(Cl)=C\c1ccccc1 |  |  |  |  | -0.315 (inactive) | -1.55 | 0.22 | 0.116
C/C(CC(=O)Nc1cccc(F)c1)=N\NC(=O)C(=O)NC1CCCCC1 |  |  |  |  | -0.0686 (inactive) | 0.185 | -0.304 | -0.00364
NNC(=O)c1ccc(Cl)cc1Cl |  |  |  |  | 0.203 (inactive) | -0.823 | -0.243 | 0.206
COCCN(Cc1nc(-c2ccc(C(F)(F)F)cc2)no1)C(C)C |  |  |  |  | -0.214 (inactive) | 0.527 | -0.267 | 0.0742
Cc1ccc(CNC(=O)Cn2c(=O)c3sccc3n(Cc3cccc([N+](=O)[O-])c3)c2=O)cc1 |  |  |  |  | -0.763 (inactive) | 0.845 | -0.184 | -0.435
CC(OC(=O)c1ccccc1N1C(=O)C2C3CCC(C3)C2C1=O)C(=O)c1ccccc1 (stereo unspecified) |  |  |  |  | 0.064 (inactive) | -1.14 | -0.233 | -0.118
C=CS(=O)c1sc(Cl)c(N2CCOCC2)c1[N+](=O)[O-] (stereo unspecified) |  |  |  |  | -5.81 (active) | -1.51 | 2.63 | -2.55
COc1ccc(C)cc1NC(=S)Nc1ccccc1SC |  |  |  |  | -0.497 (inactive) | 0.252 | -0.293 | -0.178
CCOC(=O)C1=C(C)OC(N)=C(C#N)C1c1cncc(-c2ccc(F)cc2)c1 (stereo unspecified) |  |  |  |  | -3.9 (active) | -0.136 | 0.28 | -1.42
O=C(NCCCN1CCCCC1)c1ccc2c(c1)NC(=O)C(N1CCOCC1)S2 (stereo unspecified) |  |  |  |  | 0.104 (inactive) | -0.224 | -0.224 | -0.851
COc1ccc(CCNC(=O)c2ccc(CS(=O)(=O)c3ccc(Br)cc3)o2)cc1OC |  |  |  |  | 0.736 (inactive) | 0.162 | -0.215 | 0.28
O=[N+]([O-])c1cccc(-c2nnc3c4ccccc4c4ccccc4n23)c1 |  |  |  |  | -0.00649 (inactive) | 0.483 | 1.22 | 0.469
COc1ccc(NC(=S)Nc2ccccc2Cl)cn1 |  |  |  |  | 1.03 (inactive) | -0.0291 | -0.33 | 0.285
Cc1ccc(S(=O)(=O)C2C(=O)NC3(C)CC2c2ccccc2O3)cc1 (stereo unspecified) |  |  |  |  | -0.689 (inactive) | -0.187 | -0.199 | -0.503
CCC1(CC)NC(=O)N(CC(=O)OCC(=O)NC(=O)c2ccccc2)C1=O |  |  |  |  | -0.1 (inactive) | 1.43 | -0.273 | 0.236

SMILES | z-score (at 50 µM, stronger effect = lower value) | z-score [1] | z-score [2] | z-score [3] | z-score (at 20 µM, stronger effect = lower value) | z-score [4] | z-score [5] | z-score [6]
Cc1ccc(S(=O)(=O)NC(=O)N2CCCN(Cc3ccc(F)cc3)CC2)cc1 |  |  |  |  | -0.425 (inactive) | 0.12 | -0.231 | -0.245
Cc1ccc2nc(-c3ccncc3)cc(C(=O)Nc3ccc(OC(F)F)cc3)c2c1 |  |  |  |  | -0.0501 (inactive) | 0.497 | -0.311 | -0.123
Cc1ccc(-c2cc(C(=O)NCC3CCCO3)c3ccccc3n2)o1 (stereo unspecified) | -4.29 (active) | 0.456 | 0.668 | -1.96 |  |  |  | 
COc1ccccc1NS(=O)(=O)N(C)C |  |  |  |  | -0.0864 (inactive) | 0.4 | -0.101 | 0.17
COc1ccc(C2/C=C\CN(S(=O)(=O)c3cccs3)CC(=O)N2Cc2ccc(F)cc2)cc1 (stereo unspecified) |  |  |  |  | 1.14 (inactive) | -0.515 | -0.824 | 0.466
Cc1cccc(C)c1NC1=NC(=S)N(c2ccc(N(C)C)cc2)C1(C)C |  |  |  |  | 1.25 (inactive) | 0.0641 | -0.0144 | 0.985
Cc1cccc(OP(=O)(Nc2c(C)n(C)n(-c3ccccc3)c2=O)Oc2cccc(C)c2)c1 |  |  |  |  | 1.6 (inactive) | -1.31 | -0.218 | 1.25
O=C(CCc1nnc(CCCCc2ccccc2)o1)NC(c1cccnc1)C(F)(F)F (stereo unspecified) |  |  |  |  | -0.699 (inactive) | 1.17 | -0.266 | -0.517
O=C(Nc1ccc(N2CCOCC2)cc1)c1ccc2c(c1)OCO2 |  |  |  |  | 1.56 (inactive) | -0.797 | -0.257 | 0.727
CC(C)Sc1nnc([C@H](Cc2ccccc2)NC(=O)OC(C)(C)C)o1 |  |  |  |  | -1.61 (inactive) | 1.71 | 0.279 | -0.731
Cc1ccc2nc(C)c3c(c2c1)N(c1ccccc1)CC3 |  |  |  |  | -0.838 (inactive) | 0.0751 | -0.205 | -0.482
CC(C)(C)c1cc(NC(=O)NN2CCOCC2)nn1-c1c(Cl)cc(Cl)cc1Cl |  |  |  |  | 0.305 (inactive) | 0.973 | -0.287 | -0.0782
Cc1nnc(SCCCCSc2nnc(C)c(=O)[nH]2)[nH]c1=O |  |  |  |  | -0.311 (inactive) | -0.339 | -0.259 | -0.0707
COC(=O)C(C(=O)Nc1cccc(Cl)c1C)C1CCCC1 (stereo unspecified) |  |  |  |  | 0.289 (inactive) | 0.616 | 0.0155 | -0.208
CCOc1ccc(C(C)=O)cc1CSc1nnc(-c2ccncc2)n1CCOC |  |  |  |  | 0.185 (inactive) | 0.406 | -0.242 | 0.523
COc1cc2c(cc1O)C(SC)=NC(C)(C)C2 | -4 (active) | -1.21 | 2.4 | -1.15 |  |  |  | 
COC(=O)[C@@H]1CC[C@H](C)[C@@H](c2ccc(C)cc2)N1C(=O)c1ccc(/C=N/O[C@H](C)c2cn([C@@H]3COC[C@H]3O)nn2)cc1 |  |  |  |  | 0.697 (inactive) | 0.326 | -0.241 | 0.639
O=C(Nc1ccc(Cl)cc1)c1ccsn1 |  |  |  |  | 1.02 (inactive) | -1.19 | -0.158 | 1.14
Cc1ccc(OCC(=O)Nc2cccc3c2CCCC3)cc1C |  |  |  |  | -0.29 (inactive) | 0.502 | -0.193 | -0.445
COc1ccc(CN(Cc2ccc(OC)cc2)C(=O)c2cccs2)cc1 |  |  |  |  | -0.594 (inactive) | 0.82 | -0.256 | -0.492
CCN(CC)c1ccc2oc(=O)c(C)nc2c1 | -4.98 (active) | 0.102 | 1.35 | -2.69 |  |  |  | 
O=C1C=C(c2ccc(Cl)cc2)C(=O)N1Nc1ccccc1 |  |  |  |  | -4.4 (active) | -0.124 | 2.35 | -1.87
